Source: ChEMBL document CHEMBL1137710, “Synthesis and in vitro antitumor activity of new quinoxaline derivatives” (2009)

What was measured:
Type in all cases: functional
LOX IMVI = assay: Growth inhibition of human LOXIMVI cells after 48 hrs by sulforhodamine B assay
How it was run: (§1)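 NCI 60-human-tumor-cell-line panel, with compounds tested over a 5-log dose range. Values are taken from dose-response curves as log10 molar concentrations: GI50 is 50% net growth inhibition, TGI is total growth inhibition, and LC50 is 50% net cell death.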

SK-MEL-28 = assay: Growth inhibition of human SK-MEL-28 cells after 48 hrs by sulforhodamine B assay; conditions: SK-MEL-28, 48 h; how it was run: as §1
SF-268 [1] = assay: Anticancer activity against human SF268 cells assessed as cell growth at 100 uM after 48 hrs by sulforhodamine B assay; conditions: SF-268, 48 h, read-out: Activity
[2] = Growth inhibition of human Hs 578T cells after 48 hrs by sulforhodamine B assay; how it was run: as §1
DU-145 = assay: Growth inhibition of human DU145 cells after 48 hrs by sulforhodamine B assay; conditions: DU-145, 48 h; how it was run: as §1
NCI-H460 [3] = assay: Anticancer activity against human NCI-H460 cells assessed as cell growth at 100 uM after 48 hrs by sulforhodamine B assay; conditions: NCI-H460, 48 h, read-out: Activity
MCF7 [4] = assay: Anticancer activity against human MCF7 cells assessed as cell growth at 100 uM after 48 hrs by sulforhodamine B assay; conditions: MCF7, 48 h, read-out: Activity
SN12C = assay: Growth inhibition of human SN12C cells after 48 hrs by sulforhodamine B assay
How it was run: (§2)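 Run in the NCI 60-human-tumour-cell-line panel, tested over a 5-log dose range. Dose–response curves gave three values per cell line, each as a log10 molar concentration: GI50 (50% inhibition of net cell growth), TGI (total inhibition of net growth) and LC50 (50% net cell death). The mean graph midpoint is the arithmetic mean over all lines, with insensitive lines entered at the highest concentration tested.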

SR = assay: Growth inhibition of human SR cells after 48 hrs by sulforhodamine B assay; how it was run: as §2
BT-549 = assay: Growth inhibition of human BT549 cells after 48 hrs by sulforhodamine B assay; conditions: BT-549, 48 h; how it was run: as §1
RXF 393 = assay: Growth inhibition of human RXF393 cells after 48 hrs by sulforhodamine B assay; conditions: RXF 393, 48 h; how it was run: as §1
PC-3 = assay: Growth inhibition of human PC3 cells after 48 hrs by sulforhodamine B assay; conditions: PC-3, 48 h; how it was run: as §1
KM12 = assay: Growth inhibition of human KM12 cells after 48 hrs by sulforhodamine B assay; conditions: KM12, 48 h; how it was run: as §1
NCI-H226 = assay: Growth inhibition of human NCI-H226 cells after 48 hrs by sulforhodamine B assay; conditions: NCI-H226, 48 h; how it was run: as §1
ACHN = assay: Growth inhibition of human ACHN cells after 48 hrs by sulforhodamine B assay
SNB-75 = assay: Growth inhibition of human SNB75 cells after 48 hrs by sulforhodamine B assay; conditions: SNB-75, 48 h; how it was run: as §2
MCF7 [5] = assay: Growth inhibition of human MCF7 cells after 48 hrs by sulforhodamine B assay; conditions: MCF7, 48 h; how it was run: as §1
A498 = assay: Growth inhibition of human A498 cells after 48 hrs by sulforhodamine B assay; conditions: A498, 48 h; how it was run: as §1
UACC-62 = assay: Growth inhibition of human UACC62 cells after 48 hrs by sulforhodamine B assay; conditions: UACC-62, 48 h; how it was run: as §2
EKVX = assay: Growth inhibition of human EKVX cells after 48 hrs by sulforhodamine B assay; how it was run: as §1
HCT-15 = assay: Growth inhibition of human HCT15 cells after 48 hrs by sulforhodamine B assay; conditions: HCT-15, 48 h; how it was run: as §1
IGROV-1 = assay: Growth inhibition of human IGROV1 cells after 48 hrs by sulforhodamine B assay; conditions: IGROV-1, 48 h; how it was run: as §1
Malme-3M = assay: Growth inhibition of human MALME-3M cells after 48 hrs by sulforhodamine B assay; how it was run: as §1
HOP-92 = assay: Growth inhibition of human HOP92 cells after 48 hrs by sulforhodamine B assay; conditions: HOP-92, 48 h; how it was run: as §1
SK-MEL-2 = assay: Growth inhibition of human SK-MEL-2 cells after 48 hrs by sulforhodamine B assay; conditions: SK-MEL-2, 48 h; how it was run: as §1
CCRF-CEM = assay: Growth inhibition of human CCRF-CEM cells after 48 hrs by sulforhodamine B assay; how it was run: as §1
SK-MEL-5 = assay: Growth inhibition of human SK-MEL-5 cells after 48 hrs by sulforhodamine B assay; conditions: SK-MEL-5, 48 h; how it was run: as §1
NCI-H460 [6] = assay: Growth inhibition of human NCI-H460 cells after 48 hrs by sulforhodamine B assay; conditions: NCI-H460, 48 h; how it was run: as §1
SF-268 [7] = assay: Growth inhibition of human SF268 cells after 48 hrs by sulforhodamine B assay; conditions: SF-268, 48 h; how it was run: as §1
[8] = read-out: pLC50 (the source's name) (converted)

Compound: COc1cc(OC)cc(Oc2nc3cc(N)cc(N)c3nc2-c2ccccc2)c1
- GI50 (LOX IMVI): 2.95 µM
- TGI (LOX IMVI; read-out: pTGI (converted)): 12.9 µM
- GI50 (SK-MEL-28): 3.16 µM
- CC50 (SK-MEL-28; [8]): 38.9 µM
- TGI (SK-MEL-28; read-out: pTGI (converted)): 15.5 µM
- growth at 100 µM (SF-268 [1]): 1%
- GI50 [2]: 1.32 µM
- CC50 [2, 8]: 25.7 µM
- TGI ([2]; read-out: pTGI (converted)): 4.17 µM
- GI50 (DU-145): 21.9 µM
- CC50 (DU-145; [8]): > 100 µM
- TGI (DU-145; read-out: pTGI (converted)): 57.5 µM
- growth at 100 µM (NCI-H460 [3]): 2%
- growth at 100 µM (MCF7 [4]): 0%
- GI50 (SN12C): 17 µM
- CC50 (SN12C; [8]): 69.2 µM
- TGI (SN12C; read-out: pTGI (converted)): 34.7 µM
- GI50 (SR): 1.86 µM
- TGI (SR; read-out: pTGI (converted)): 28.8 µM
- GI50 (BT-549): 1.48 µM
- CC50 (BT-549; [8]): 38 µM
- TGI (BT-549; read-out: pTGI (converted)): 6.92 µM
- GI50 (RXF 393): 5.37 µM
- CC50 (RXF 393; [8]): 44.7 µM
- TGI (RXF 393; read-out: pTGI (converted)): 18.2 µM
- GI50 (PC-3): 10.2 µM
- CC50 (PC-3; [8]): 72.4 µM
- TGI (PC-3; read-out: pTGI (converted)): 27.5 µM
- GI50 (KM12): 1.02 µM
- TGI (KM12; read-out: pTGI (converted)): 6.03 µM
- GI50 (NCI-H226): 6.61 µM
- TGI (NCI-H226; read-out: pTGI (converted)): 42.7 µM
- GI50 (ACHN): 14.8 µM
- TGI (ACHN; read-out: pTGI (converted)): 33.9 µM
- GI50 (SNB-75): 0.126 µM
- TGI (SNB-75; read-out: pTGI (converted)): 2.69 µM
- GI50 (MCF7 [5]): 1.7 µM
- CC50 (MCF7 [5]; [8]): 14.5 µM
- TGI (MCF7 [5]; read-out: pTGI (converted)): 4.57 µM
- GI50 (A498): > 100 µM
- CC50 (A498; [8]): > 100 µM
- TGI (A498; read-out: pTGI (converted)): > 100 µM
- GI50 (UACC-62): 4.07 µM
- CC50 (UACC-62; [8]): 47.9 µM
- TGI (UACC-62; read-out: pTGI (converted)): 18.2 µM
- GI50 (EKVX): 3.8 µM
- TGI (EKVX; read-out: pTGI (converted)): 19.5 µM
- GI50 (HCT-15): 2.04 µM
- TGI (HCT-15; read-out: pTGI (converted)): 12.3 µM
- GI50 (IGROV-1): 2.63 µM
- CC50 (IGROV-1; [8]): 38 µM
- TGI (IGROV-1; read-out: pTGI (converted)): 12.3 µM
- GI50 (Malme-3M): 0.427 µM
- CC50 (Malme-3M; [8]): 30.2 µM
- TGI (Malme-3M; read-out: pTGI (converted)): 5.13 µM
- GI50 (HOP-92): 1.35 µM
- TGI (HOP-92; read-out: pTGI (converted)): 8.91 µM
- GI50 (SK-MEL-2): 2.29 µM
- CC50 (SK-MEL-2; [8]): 38 µM
- TGI (SK-MEL-2; read-out: pTGI (converted)): 10.2 µM
- GI50 (CCRF-CEM): 1.95 µM
- TGI (CCRF-CEM; read-out: pTGI (converted)): 8.71 µM
- GI50 (SK-MEL-5): 1.91 µM
- CC50 (SK-MEL-5; [8]): 24.5 µM
- TGI (SK-MEL-5; read-out: pTGI (converted)): 6.46 µM
- GI50 (NCI-H460 [6]): 2.95 µM
- TGI (NCI-H460 [6]; read-out: pTGI (converted)): 12.6 µM
- GI50 (SF-268 [7]): 1.74 µM
- TGI (SF-268 [7]; read-out: pTGI (converted)): 7.08 µM
